Source: PubChem (several laboratories)
An excerpt weighted towards active compounds, which were near 11% of everything screened.
M1 antag: antagonists of rat M1 muscarinic receptor; CHO-M1 cells, Fluo-4 calcium, ACh EC80 antagonist mode; active compounds read low; B-score at 10 µM; 64,000 tested, 3.4% active;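 active = calcium fluorescence response, raw or row-and-column corrected B-score, differing from the plate sample mean either way at a set confidence level, mostly lower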
M1 ag: M1 muscarinic receptor agonists, primary screen, CHO-M1 cells, Fluo-4 calcium, agonist mode | Muscarinic acetylcholine receptor M1 | 64,000 tested, 3% active | AID 626, 2007 | Fluo-4 calcium fluorescence; active compounds read high | B-score at 10 µM;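 active = fluorescence rise, raw or as B-score row- and column-corrected plate score, outside the 99.7% band of its plate's samples, either direction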
RORa activator: activators of orphan receptor RORA, primary screen, cell-based, luminescence. 65,000 tested, 1.5% active. CHO-K1 Gal4-RORA LBD luciferase reporter; percent increase over mock-subtracted basal signal. activation, % at 10 µM;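 active = activation above the mean of all tested compounds plus 3 SD, cut at about 49% in these data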;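 also: 0% = DMSO-treated RORA cells and 100% = added signal equal to DMSO minus mock-transfected cells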
D1 allo mod: D1 CRE-luciferase signal change, two-sided – cell-based, HEK293 D1, dopamine EC30, D1 allosteric modulator project, primary screen. AID 641, 2007. D(1A) dopamine receptor (Homo sapiens), P21728. 58,000 tested, 5.9% active. dopamine EC30 potentiation; actives deviate in either direction. B-score at 10 µM;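 active = luminescence count or its row- and column-corrected plate score outside the 99.7% band of the plate's sample wells, on either side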
mHtt clearance: clearance of mutant huntingtin inclusions, primary screen, imaging, HeLa Exon1htt(103Q)mCFP, confocal imaging. aggregate imaging; zero = plate's median compound well. inhibition, % at 1.5 µM. 47,000 tested, 0.42% active. AID 853, 2007;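 active = inhibition of aggregate fluorescence above about 70%, also judged a hit by eye on the cell image, limit read from the data, passing the limit was not always enough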;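 also: cells exposed to compound for three days before fixation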
SF-1 act: activators of human SF-1, primary screen, cell-based, CHO-K1, Gal4-SF-1 LBD, luciferase luminescence; Steroidogenic factor 1 (Homo sapiens), Q13285; CHO-K1 Gal4-SF-1 LBD luciferase reporter; % increase over DMSO SF-1-specific signal; activation, % at 10 µM; 65,000 tested, 1.9% active;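 active = activation above the mean activation of all tested compounds plus 3 SD, cut at about 50% in these data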
Target sequence (Q13285 whole entry, looked up, the tested form may be a part): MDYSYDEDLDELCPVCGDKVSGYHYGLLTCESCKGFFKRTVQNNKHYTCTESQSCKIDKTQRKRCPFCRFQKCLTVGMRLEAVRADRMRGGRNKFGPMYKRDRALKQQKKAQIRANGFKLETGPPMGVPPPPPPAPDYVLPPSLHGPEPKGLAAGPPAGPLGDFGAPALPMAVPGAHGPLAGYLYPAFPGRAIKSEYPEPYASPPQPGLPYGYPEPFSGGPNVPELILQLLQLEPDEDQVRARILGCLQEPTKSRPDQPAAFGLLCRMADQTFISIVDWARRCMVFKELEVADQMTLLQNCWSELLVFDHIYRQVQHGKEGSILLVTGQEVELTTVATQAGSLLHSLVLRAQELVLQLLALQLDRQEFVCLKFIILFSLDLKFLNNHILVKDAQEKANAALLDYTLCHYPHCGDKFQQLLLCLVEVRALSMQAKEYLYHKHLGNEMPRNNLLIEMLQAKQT
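Assay system: CHO-K1 cells co-transfected with Gal4 DBD–human SF-1 LBD, 5xGal4 luciferase reporter / Input: 4,000 cells per well / Incubation: 20 h compound exposure at 37 °C after 1 h cell settling / Detection: SteadyLite luciferase luminescence / Control set: DMSO negative control and −SF1 background wells / Replication: one test per compound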
M1 antag confirm: rat M1 muscarinic receptor antagonists, confirmation, CHO cells, Fluo-4 calcium, duplicate; 1,700 tested, 43% active; ACh EC80 antagonism; active compounds read low; shares compounds with M1 antag; AID 677, 2007; calcium response (max-min fluorescence) at 10 µM;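 active = calcium response below the same-plate mean of wells given acetylcholine alone at its 80%-effect dose, minus 3 SD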;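 also: raw fluorescence intensity difference in arbitrary instrument units and not normalized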
mGluR4 antag: human mGluR4 response to M1 antagonist hits, M1 allosteric modulator project, cell-based, antagonist mode, secondary assay 1 | CHO-mGluR4 calcium flux, Fluo-4 fluorescence, glutamate EC80; active compounds read low | fluorescence response (max-min) at 10 µM | shares compounds with M1 antag | 1,700 tested, 0.9% active;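 active = fluorescence response below the plate's average for near-maximal glutamate wells, less 3 SD of those wells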;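 also: raw unnormalized fluorescence span taken in the window right after glutamate addition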
Starred values were filed as active, the others as inactive; · = no result shown.

SMILES | M1 antag | M1 ag | RORa activator | D1 allo mod | mHtt clearance | SF-1 act | M1 antag confirm | mGluR4 antag
COC(=O)N1CC(c2ccccc2)CC1=O (configuration not stated) | -2.3* | -0.031 | -16 | 0.077 | 17 | 10 | 694 | 253
O=C(Nc1ccc(NC(=O)C2CC2)nc1)c1ccncc1 | 0.24 | 0.04 | -3 | 0.11 | 27 | -9 | · | ·
N#Cc1c(SCC(N)=O)nsc1SCc1ccc(Cl)cc1 | 0.041 | 0.2 | -18 | -0.036 | · | 6 | · | ·
Cc1noc(C)c1CSc1ncnc2sc3c(c12)CCC3 | 0.45 | 0.0087 | -10 | · | · | -12 | · | ·
Cc1noc(C)c1COC(=O)CCCc1c[nH]c2ccccc12 | -0.33 | -0.32 | 10 | -0.12 | · | 16 | · | ·
CC12CN3CC(C)(CN(C1)C3c1ccc(Br)cc1)C2 (configuration not stated) | -3.7* | -0.34 | -29 | -0.5 | 18 | 18 | 387* | 251
CN1CCN(C2=C(Cl)C(=O)N(CCc3ccccc3)C2=O)CC1 | -5.7* | -1.3 | 3 | · | -123 | 9 | 376* | 244
COc1ccc(NC(=O)c2ccco2)cc1N | 0.83 | -0.35 | 15 | -1.5 | · | 49 | · | ·
CCCCNC(=O)CS(=O)Cc1nc(-c2cccc(Cl)c2)oc1C (configuration not stated) | 1.5 | -0.5 | -3 | 0.65 | · | -4 | · | ·
Cn1c(SCC(=O)c2cc3ccccc3o2)nnc1-c1ccccc1 | -2* | -0.055 | 16 | 0.86 | -165 | 4 | 680 | 261
CCOC(=O)C(O)(NC(=O)c1cccnc1)C(F)(F)F (configuration not stated) | 1.3 | -0.86 | -5 | 0.22 | -30 | -10 | · | ·
CCn1nnnc1NCc1ccc(N2CCCC2)cc1 | -17* | -1.2 | 1 | -0.21 | · | -12 | 503* | 215
N#Cc1c(NCc2ccccc2)ccnc1NCc1cccnc1 | -4.3* | -0.08 | 6 | -0.45 | · | -33 | 441* | 262
Cc1c(CN2CCN(c3cccc(C(F)(F)F)c3)CC2)c(=O)n(-c2ccccc2)n1C | -4.4* | -2.1 | -1 | -2.7 | -10 | 11 | 458* | 228
Nn1c(-c2cccs2)nc2sc3c(c2c1=O)CCCC3 | -4.4* | -0.66 | 45 | -0.78 | · | 42 | 672 | 202
COc1ccc(OCC(O)CN2C(=O)c3ccccc3S2(=O)=O)cc1 (configuration not stated) | 0.39 | -0.009 | 16 | -0.041 | -17 | 21 | · | ·
Cc1cc(C(=O)CSc2nnnn2C)c(C)n1CCc1ccc(F)cc1 | -2.1* | -0.92 | 4 | · | · | -12 | 644 | 231
CCn1c(CNc2ccccc2Cl)nnc1SCCN1CCCCC1 | -4.4* | -0.037 | -1 | -1.1 | 38 | -2 | 271* | 204
Cc1ccc(NC(=O)N2CCCN(Cc3ccc(F)cc3)C2)cc1C | -5.1* | -0.32 | 19 | -0.64 | · | -15 | 592 | 283
CCC(=O)Nc1nc2cc(OC)ccc2s1 | 0.23 | 0.14 | 14 | -1.6 | 4 | 1 | · | ·
CN(C)c1ccc(-c2nn3c(-c4ccccc4Cl)nnc3s2)cc1 | -5.9* | -0.37 | -12 | 0.59 | · | 8 | 527 | 198
Cc1c(C(=O)N2CCCc3ccccc32)oc2ccc(S(=O)(=O)N3CCOCC3)cc12 | -2.2* | 0.72 | 27 | 0.11 | -4 | 25 | 614 | 264
Clc1ccc2c(N3CCCC3)ccnc2c1 | -3* | -0.12 | -14 | -1.8 | · | 16 | 555 | 253
COc1ccc(Cl)cc1NC(=O)CCN1CCN(c2ccccc2C)CC1 | 0.18 | 0.069 | 8 | 0.45 | 34 | -8 | · | ·
COCCSc1nc2sc3c(c2c(=O)n1-c1ccccc1)CCN(C)C3 | -3* | -0.84 | -5 | · | 61 | -18 | 519 | 231
SMILES | M1 antag | M1 ag | RORa activator | D1 allo mod | mHtt clearance | SF-1 act | M1 antag confirm | mGluR4 antag
CC(C)c1ccc(-c2nc(N3CCCC3)nc3n[nH]c(N)c23)cc1 | -0.0024 | 0.18 | 48 | 0.05 | · | 20 | · | ·
CC(C)Cc1nc(N2CCCCC2)c(C#N)c2c1CCC2 | 0.005 | 0.08 | 4 | 0.2 | -19 | 7 | · | ·
Cc1ccc2[nH]c3c(N4CCN(Cc5ccccc5)CC4)ncnc3c2c1 | -1.7 | 5.6 | -17 | · | 26 | -26 | · | ·
CCOC(=O)c1c(C)cc(C)n2c1nc1ccccc12 | · | · | · | · | 10 | · | · | ·
CCN1CCN(c2ncc(C(=O)Nc3cc(Cl)ccc3OC)c3ccccc23)CC1 | -21* | -0.075 | 17 | -0.92 | · | -2 | 21* | 247
O=C(NC1CCCc2ccccc21)C1CCN(C(=O)c2sccc2-n2cccc2)CC1 (configuration not stated) | 0.12 | 0.44 | -7 | -0.00092 | · | -17 | · | ·
O=C(C1CCCO1)N1CCN(c2c3c(nc4cc(-c5ccc(F)cc5)nn24)CCC3)CC1 (configuration not stated) | -3.6* | 1.2 | 15 | -0.3 | · | 5 | 661 | 243
Cc1cc2nc(SCCN3CCCC3)[nH]c2cc1C | -1.9* | 0.56 | 3 | · | · | 3 | 440 | 185
Cc1ccc(/C=C/C2=Cc3c(sc(NC(=O)CSc4n[nH]c(N)n4)c3C#N)C(C)(C)C2)o1 | -0.044 | -2.2 | -7 | 0.0078 | · | 2 | · | ·
CCNC(=O)CSc1nnc(-c2cccc(S(=O)(=O)N(CC)CC)c2)n1CCc1ccccc1 | · | · | · | · | 17 | · | · | ·
COc1ccc(-c2noc(CCC(=O)NCC3CCN(Cc4cccc(C)c4)CC3)n2)cc1 | -3.6* | 3.4 | -11 | -0.21 | · | 21 | 399* | 240
O=C(NC1CCCCC1)c1cc2nc(-c3ccco3)cc(C(F)(F)F)n2n1 | -0.006 | -0.94 | 16 | 0.68 | -81 | 11 | · | ·
CC(C)(C)NC(=O)CN(C(=O)CS(=O)CC(=O)Nc1ccc(F)cc1)c1ccc(F)c(Cl)c1 (configuration not stated) | 0.17 | -0.0056 | -1 | -0.023 | 15 | 6 | · | ·
O=C(CN(CC1CCCO1)C(=O)CNS(=O)(=O)c1ccc(Cl)cc1)NCCc1ccccc1 (configuration not stated) | · | · | · | · | 48 | · | · | ·
CC(=O)Nc1cc2nn(-c3ccccc3)nc2cc1Cl | -0.25 | -0.024 | 13 | -0.47 | -18 | 11 | · | ·
C=CCSc1nc(N)c(C(=O)Nc2ccccc2C)cc1C(N)=O | -3* | 0.6 | -4 | -0.32 | 30 | -5 | 614 | 248
CC(C)OC(=O)c1nnn(-c2nonc2N)c1CN1CCCCCC1 | 0.69 | -0.26 | 1 | -0.49 | -28 | -9 | · | ·
O=C(NCCCc1ccccc1)C1CCN(c2nnc(-n3cccc3)s2)CC1 | -0.3 | -1.3 | 25 | · | -69 | -23 | · | ·
